The full list was thinned out, with hits kept by preference.
H69AR inhibit – proliferation blockers of H69AR lung cancer cells, primary screen, cell-based, human, 86K library; H69AR lung tumor viability, ATP luminescence, 72 h; active compounds read low; viability, % at 10 µM; 85,000 tested, 6% active; AID 598, 2007;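 active = viability at or below 40%; inactive = viability above 40%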;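 also: multidrug resistant small cell line overexpressing MRP-1 efflux transporter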
PTEN del growth – growth suppression of PTEN-null HCT116, primary screen, cell-based, CellTiter-Glo | AID 827, 2007 | 140,000 tested, 1.2% active | HCT116 PTEN-null viability, 60 h; active compounds read low | viability, % at 10 µM;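 active = viability at or below a set limit, 4 SD under the median of all tested compounds, cut at about 3.7% in these data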;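 also: PTEN knockout HCT116 line with beta catenin targeted HCT116 as companion control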
HUVEC inhibit – inhibitors of HUVEC proliferation, primary screen, cell-based, 384-well; CellTiter-Glo luminescence, 72 h; active compounds read low; viability, % at 10 µM (by protocol); 86,000 tested, 1.1% active; AID 648, 2007;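 active = viability at or below 30%; inactive = viability above 30%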
Lung fibro prol – antiproliferative effect on LL 47 fibroblasts – human, LL 47 cells, CellTiter-Glo luminescence, primary screen; viability, % at 10 µM; LL 47 human lung fibroblast viability, ATP luminescence; active compounds read low; 85,000 tested, 1.1% active;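 active = viability at or below 50% in the single dose screen; inactive = viability above 50%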;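 also: compound exposure lasted 72 h before the ATP readout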
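Material: Human LL 47 lung fibroblast cells | Input: 1,150 cells/well | Buffer or medium: IMEM plus 15% FBS | Compound dosing: 0.1% DMSO in all compound wells | Times: Overnight cell rest, 72 h compound treatment at 37 °C | Signal: CellTiter-Glo luminescence measuring cellular ATP | Measure: % viability versus median cells-only luminescence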
HCT116 bCat-KO – primary screen for growth suppressors in beta-catenin knockout HCT116 cells (colon tumor, human); AID 818, 2007; 140,000 tested, 1.5% active; viability, % at 10 µM; HCT116 beta-catenin knockout viability, CellTiter-Glo, 60 h; active compounds read low;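 active = viability at or under a set limit, the compound median less 4 SD, cut at about 6% in these data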
Of the large screens only hits and unclear results are named; the others gave an inactive call.

COc1cc(-c2nc3ccccc3s2)ccc1O	H69AR inhibit 40
CCCCCOc1ccc(Br)cc1CSC(=N)N	PTEN del growth 0.8, HCT116 bCat-KO 1.3 (no result: H69AR inhibit, HUVEC inhibit, Lung fibro prol)
Cc1nc(N(C)Cc2ccccc2)c2nnn(Cc3ccccc3)c2n1	none
Cc1onc(-c2c(F)cccc2Cl)c1C(=O)Nc1nc2ccccc2[nH]1	H69AR inhibit 33
COc1ccc(CC(=O)N2CCC(Nc3nc4ccccc4n3Cc3ccc(F)cc3)CC2)cc1	H69AR inhibit 21
Cc1nn(-c2ccccc2)c(Cl)c1CN(C(=O)CCl)c1ccc(Cl)cc1	PTEN del growth 0.8, HCT116 bCat-KO 0.8 (no result: H69AR inhibit, HUVEC inhibit, Lung fibro prol)
O=C(c1cn(-c2ccccc2)nc1-c1cccs1)N1CCN(c2ccccc2)CC1	H69AR inhibit 11
CN(c1cccc(NC(=O)CN(c2ccc(C34CC5CC(CC(C5)C3)C4)cc2)S(C)(=O)=O)c1)S(C)(=O)=O	PTEN del growth 2.0, HCT116 bCat-KO 1.9 (no result: H69AR inhibit, HUVEC inhibit, Lung fibro prol)
CCOc1cc(N2CCOCC2)c(OCC)cc1NC(=O)CCS(=O)(=O)c1ccc(Cl)cc1	none
CCN(CC(=O)NC(C)(C)C)C(=O)CCl	none (no result: H69AR inhibit, HUVEC inhibit, Lung fibro prol)
COc1ccc(C2=NOC(C(=O)NCc3ccco3)C2)cc1 (configuration not stated)	H69AR inhibit 25
CCOc1ccccc1N(CC(=O)Nc1ccc(S(=O)(=O)N2CCOCC2)cc1)S(=O)(=O)c1ccc(Cl)cc1	none (no result: H69AR inhibit, HUVEC inhibit, Lung fibro prol)
Cc1ccccc1NC(=O)CSc1nc(N)c(C#N)c(-c2cccs2)c1C#N	H69AR inhibit 27
CN(C)CCCN(C(=O)c1ccc2c(c1)CCCC2)c1nc2ccc(F)cc2s1	PTEN del growth 2.7 (no result: H69AR inhibit, HUVEC inhibit, Lung fibro prol)
Cn1c2c(c(=O)n(C)c1=O)C1(C(=O)Nc3ccccc31)C(C#N)=C(N)O2 (configuration not stated)	none (no result: H69AR inhibit, HUVEC inhibit, Lung fibro prol)
O=C(Nc1ccccc1-c1nc2ccccc2[nH]1)c1sc2ccccc2c1Cl	PTEN del growth 1.9, HCT116 bCat-KO 4.0 (no result: H69AR inhibit, HUVEC inhibit, Lung fibro prol)
O=c1cc(Nc2ccc3c(c2)OCCO3)[nH]c(=O)n1-c1ccc(Cl)cc1	H69AR inhibit 8.8
Cc1cccc(-n2ccnc2SCC(=O)Nc2nccs2)c1C	none
Cc1ccc(C(=O)c2coc3ccc(O)c(CN4CCN(C)CC4)c23)cc1	none
COc1cccc(N2CCN(c3ncnc4c3[nH]c3ccc(F)cc34)CC2C)c1 (configuration not stated)	H69AR inhibit 4.0, PTEN del growth 1.6, HUVEC inhibit 2.3, Lung fibro prol 1.9, HCT116 bCat-KO 2.0
OC1C2CN3CCN(C2)CC1(Cc1ccccc1)C3 (configuration not stated)	PTEN del growth 0.7, HCT116 bCat-KO 1.4
COc1ccccc1NC(=O)CN1CCN(CC(=O)Nc2ccc3c(c2)OCO3)CC1	H69AR inhibit 9.8
Brc1ccc(-c2csc3ncnc(-n4nnc5ccccc54)c23)cc1	none (no result: H69AR inhibit, HUVEC inhibit, Lung fibro prol)
Fc1ccccc1CNC(=S)Nc1cccc(C(F)(F)F)c1	none (no result: H69AR inhibit, HUVEC inhibit, Lung fibro prol)
CCOC(=O)c1cnc2ccc(OCC)cc2c1N(C)Cc1ccccc1	none (no result: H69AR inhibit, HUVEC inhibit, Lung fibro prol)
O=C(Cc1ccc(Cl)cc1)Nc1ccc2oc(-c3ccncc3)nc2c1	H69AR inhibit 32, HUVEC inhibit 18, Lung fibro prol 8.1
Cc1ccc(N2C(=O)CC2(C#N)c2ccc(OCc3ccccc3)cc2)cc1 (configuration not stated)	none (no result: H69AR inhibit, HUVEC inhibit, Lung fibro prol)
CCC1(CC)Cc2ccccc2C(C2=C(O)CC(C)(C)CC2=O)=N1	none (no result: H69AR inhibit, HUVEC inhibit, Lung fibro prol)
CCc1c(C)nc2ncnn2c1N1CCC(C(=O)Nc2ccccc2)CC1	none
Cc1ccc(N=Cc2cccc(O)c2O)c(C)c1	PTEN del growth 2.0, HCT116 bCat-KO 1.9 (no result: H69AR inhibit, HUVEC inhibit, Lung fibro prol)
COc1ccc(C(=O)c2ccc(N(C)C)cc2)c2ccccc12	H69AR inhibit 27
CCCCNC(=O)c1onc(CSc2ccc(Cl)cc2)c1C(=O)O	none (no result: H69AR inhibit, HUVEC inhibit, Lung fibro prol)
Cc1ccc(NN2C(=O)C=C(c3ccc(Cl)cc3)C2=O)cc1	H69AR inhibit 2.3
CC1(C)C(c2ccccn2)=[N+]([O-])C(C)(C)N1O	none
COc1cccc(/C=C2\C(=O)C(=O)c3ccccc32)c1	H69AR inhibit 5.3
CCN(CC)C(=O)c1sc(NC(=O)c2ccc(OC)c([N+](=O)[O-])c2)c(C#N)c1C	none (no result: H69AR inhibit, HUVEC inhibit, Lung fibro prol)
Cc1ccccc1/C(N)=N/OC(=O)/C=C/c1ccccc1	H69AR inhibit 8.9
Cc1nn(CC(=O)Nc2ccc3c(c2)oc2ccccc23)c(=O)c2ccccc12	H69AR inhibit 3.3
COc1ccccc1N1CCN(C(=O)C2c3ccccc3Oc3ccccc32)CC1	H69AR inhibit 30
O=C(CCCCCN1C(=O)c2ccccc2C1=O)Oc1ccc2c3c(c(=O)oc2c1)CCC3	none (no result: H69AR inhibit, HUVEC inhibit, Lung fibro prol)
COC(=O)c1cn(CC(=O)N2CCCCCC2)c2ccccc12	none
CCOC(=O)c1c(C)[nH]c(C(=O)COC(=O)[C@H](C)NC(=O)c2ccccc2Cl)c1C	none (no result: H69AR inhibit, HUVEC inhibit, Lung fibro prol)
COCCn1c(C)cc(C(=O)CSc2nc3ccccc3o2)c1C	HUVEC inhibit 25
CN(C1=NC(=O)C(CC(=O)Nc2ccc(Br)cc2)S1)c1ccc(O)cc1 (configuration not stated)	none
O=C(N/N=C/c1ccc(Cl)cc1)c1sccc1OCc1ccc(F)cc1	HCT116 bCat-KO 6.0 (no result: H69AR inhibit, HUVEC inhibit, Lung fibro prol)
CCOc1ccc(-n2ccnc2SCC(=O)Nc2nnc(C)s2)cc1	none
O=[N+]([O-])c1ccc(-c2cnc(SCc3ccccc3Cl)[nH]2)cc1	none (no result: H69AR inhibit, HUVEC inhibit, Lung fibro prol)
Cc1cc2nc(-c3ccc(SCC(=O)N4CCc5ccccc54)nc3)[nH]c2cc1C	PTEN del growth 1.0, HCT116 bCat-KO 0.8 (no result: H69AR inhibit, HUVEC inhibit, Lung fibro prol)
N#Cc1c(SCC(=O)Nc2nccs2)nc2c(c1-c1ccco1)CCCC2	H69AR inhibit 23
Cc1[nH]c2ccccc2c1C(=O)/C=C\c1ccccc1Cl	none (no result: H69AR inhibit, HUVEC inhibit, Lung fibro prol)
COc1ccccc1N=c1oc2cc(O)ccc2cc1C(N)=O	none (no result: H69AR inhibit, HUVEC inhibit, Lung fibro prol)
O=C(NCc1ccco1)C1CC(c2c(Cl)cccc2Cl)=NO1 (configuration not stated)	none (no result: H69AR inhibit, HUVEC inhibit, Lung fibro prol)
COc1ccc(Cl)cc1NC(=O)C(C)N1CCN(C/C=C/c2ccccc2)CC1 (configuration not stated)	H69AR inhibit 40
CCc1nn(-c2cc(Cl)ccc2OC)c2c1C(=O)CCC2	H69AR inhibit 22
O=C1c2oc3ccc(Cl)cc3c(=O)c2C(c2cccc(Br)c2)N1CCO (configuration not stated)	H69AR inhibit 26
COc1cc(/C=N/NC(=Nc2ccc(C)cc2)c2nc3ccccc3s2)ccc1O	H69AR inhibit 35
CCc1ccccc1NC(=O)c1ccc(CN2CCC(Cc3ccccc3)CC2)cc1	none (no result: H69AR inhibit, HUVEC inhibit, Lung fibro prol)
CCOC(=O)c1c(NC(=O)CN2C(=O)NC(C)(c3ccccc3)C2=O)sc(C)c1C (configuration not stated)	none (no result: H69AR inhibit, HUVEC inhibit, Lung fibro prol)
CC(C)(C)NC(=O)c1cc([N+](=O)[O-])ccc1N1CCCCC1	none (no result: H69AR inhibit, HUVEC inhibit, Lung fibro prol)
Cc1nc2cc(C(=O)N3CCc4ccccc43)ccc2n1-c1ccc(F)c(F)c1	none (no result: H69AR inhibit, HUVEC inhibit, Lung fibro prol)
c1ccc2c(c1)CCCC2C1=NCCN1 (configuration not stated)	PTEN del growth 0.8, HCT116 bCat-KO 0.8

Assay outcomes (PubChem)
